# Compound activity deposited in PubChem BioAssay by several laboratories.
# Sampled rows, rich in hits. Any-hit rate of the full collection: about 3.7%.
# MC4R barr agon: human MC4R agonism via beta-arrestin | AID 540308 | U2OS MC4R beta-arrestin complementation, luminescence; percent of melanotan II response, DMSO zero | activation, % at 8.9 µM | 360,000 tested, 0.98% active;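 active means activation above a per-plate cutoff, the mean activation of sample wells on that plate plus 3 SD, cut at about 8% in these data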
# Target sequence (P32245 whole entry, looked up): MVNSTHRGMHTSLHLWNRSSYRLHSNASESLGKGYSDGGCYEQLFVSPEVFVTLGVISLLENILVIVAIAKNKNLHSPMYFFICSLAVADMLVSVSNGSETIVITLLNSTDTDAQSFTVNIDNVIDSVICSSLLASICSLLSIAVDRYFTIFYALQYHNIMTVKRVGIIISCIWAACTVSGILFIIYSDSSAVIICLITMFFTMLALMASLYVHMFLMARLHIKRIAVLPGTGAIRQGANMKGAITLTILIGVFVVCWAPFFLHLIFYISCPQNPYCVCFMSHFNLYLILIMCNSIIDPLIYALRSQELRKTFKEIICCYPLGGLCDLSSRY
# Granule exo inh: blocks lytic granule exocytosis | 360,000 tested, 0.66% active | AID 651702 | inhibition, % at 10 µM | TALL-104 LAMP-1 surface exposure, flow cytometry; cells stimulated with thapsigargin and PMA;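 active means inhibition above about 55%, limit read from the data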
# Myeloid diff MLP: promotes myeloid progenitor differentiation; ER-HoxA9 myeloid progenitors, lysozyme-GFP differentiation, flow cytometry; calls only at 10 µM; 360,000 tested, 1% active; AID 624256;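 active means normalized GFP-positive differentiation at or above the plate's own cutoff, the solvent-only control mean plus 3 SD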;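 further: cells exposed to compound for four days before flow analysis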
# EBI2 block: EBI2 (human) antagonism | P32249 | EBI2 beta-arrestin recruitment, luminescence, 7a,25-OHC stimulated | inhibition, % at 5 µM | 360,000 tested, 0.81% active; in the data active means inhibition above about 38%;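 further: enzyme fragment complementation signal reports receptor beta-arrestin coupling in cells; 0% = agonist plus DMSO wells and 100% = wells without agonist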
# MC4R antagonist: human MC4R antagonism in cAMP assay; P32245; MC4R-expressing cells, MTII-stimulated cAMP, LANCE TR-FRET; inhibition, % at 6.5 µM; 360,000 tested, 0.48% active; AID 540295;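 active means inhibition above its plate's cutoff, the mean of tested wells on that plate plus 3 SD, cut at about 29% in these data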;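 further: 0% = Melanotan II alone and 100% = Melanotan II plus saturating MCL0020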
#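 Material: human MC4R-expressing U2OS cells. Probe or stimulus: Melanotan II challenge. Dosing: 6.5 µM single dose. Times: 30-min compound, 1-h challenge, 1-h detection, room temperature. Technique: TR-FRET with Eu-cAMP and labeled anti-cAMP, 671 nm. Replication: singlicate.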
# Myeloid diff CP1: myeloid differentiation induction. shares compounds with Myeloid diff MLP. ER-HoxA9 myeloid progenitors, GFP/Mac1 double-positive flow. calls only. 2,300 tested, 2% active;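 active means share of green or green-and-red cells above 9 and 9% in run 1 or 4 and 3% in run 2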
# GFP autofluor: counter-screen for myeloid differentiation promoters: compound fluorescence | ER-HoxA9 myeloid progenitors, no estrogen, GFP autofluorescence flow cytometry; vehicle wells 0%, positive control 100% | 2,300 tested, 7.4% active | fluorescence response, % (test concentration not listed) | shares compounds with Myeloid diff MLP;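 active means over 5% cells positive for green fluorescent reporter, or over 2% positive for both it and APC stain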;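 further: range taken on the double positive population between DMSO and positive control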
# EBI2 antag conf: EBI2 (human) antagonism, single concentration confirmation; 2,400 tested, 29% active; EBI2 beta-arrestin luminescence, 7a,25-OHC antagonism; shares compounds with EBI2 block; AID 651997; inhibition, % at 5 µM;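 active means inhibition of at least 50%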
# EBI2 ag: activates EBI2, counter-screen for EBI2 antagonists; shares compounds with EBI2 block; EBI2-expressing cells, agonist mode, luminescence, 60 min; 0% vehicle, 100% 7α,25-dihydroxycholesterol control; activation, % at 5 µM; 2,400 tested, under 10 active;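 active means activation of at least 50%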
# bGal cs: inhibits E. coli beta-galactosidase, counter-screen for EBI2 antagonists; shares compounds with EBI2 block; 2,400 tested, 1% active; AID 652176; inhibition, % at 5 µM; purified beta-galactosidase, luminescent Galacton Star, 15 min;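 active means replicate-average signal at least 3 plate SD below neutral wells, shown as high inhibition, flagging enzyme-inhibiting false positives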;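 further: 0% = DMSO wells with enzyme and 100% = wells lacking enzyme; higher means stronger loss of beta-gal luminescence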
# Numbers without * were called inactive; i = inactive; ? = inconclusive; nt = no result shown; + = active, no number.
SMILES,MC4R barr agon,Granule exo inh,Myeloid diff MLP,EBI2 block,MC4R antagonist,Myeloid diff CP1,GFP autofluor,others
Cc1ccc(S(=O)(=O)c2cc3c(=O)n4ccccc4nc3n(Cc3ccco3)c2=N)cc1,1,2,i,16,-9,i,0,
O=C(NCCNS(=O)(=O)c1cccc(C(F)(F)F)c1)c1cc(OCC(F)(F)F)ccc1OCC(F)(F)F,28*,-2,i,-1,3,i,0,
C[C@]12CC[C@H](O)CC1=CCC1C2CC[C@@]2(C)C1CC[C@@H]2NCc1ccccc1 (stereo not given in full),-2,0,i,15,-5,nt,nt,
Cc1cc2cc(CNC(=O)C(C)Oc3ccccc3)ccc2n1C (stereo not given),-2,-2,i,-13,-1,nt,nt,
Cc1cc(C)cc(NC(=S)N2CCC(NC(=O)c3ccccc3C)CC2)c1,-4,3,i,1,3,nt,nt,
CCCNC(=O)C1(C)CCCN(C(=O)COc2ccc(Cl)cc2Cl)C1 (stereo not given),-1,22,i,4,17,nt,nt,
COc1cc(CNc2ccc(O)cc2)cc(Br)c1OCc1ccccc1,-3,1,i,-4,2,nt,nt,
O=c1oc2ccccc2c(Nc2ccccc2O)c1[N+](=O)[O-],0,-10,+,7,19,i,0,
CN1C(C(=O)Nc2ccc(OC(F)(F)F)cc2)=CC(c2cccs2)=NS1(=O)=O,4,6,i,8,13,nt,nt,
NNc1nc2c(F)cc(F)cc2s1,4,3,+,-7,6,i,0,
CCOC(=O)C1=C(O)/C(=C/c2cc(OC)c(O)c(OC)c2)SC1=Nc1ccc(OC)cc1,6,3,i,49*,-2,i,23*,EBI2 antag conf=49;EBI2 ag=2;bGal cs=14
Cc1cc(C)c(C#N)c(SCC(O)CS(=O)(=O)Cc2ccccc2)n1 (stereo not given),2,7,i,5,-6,i,0,
Cc1c(CCOC(=O)CC23CC4CC(CC(C4)C2)C3)sc[n+]1CC(=O)c1ccc(Br)cc1,0,14,+,7,0,i,0,
Cc1ccc2oc(=O)c3cnn(CC(=O)N4CCCc5ccccc54)c3c2c1,1,3,i,53*,-3,i,0,EBI2 antag conf=22;EBI2 ag=0;bGal cs=-14
CCn1c(SCC(N)=O)nnc1-c1ccco1,3,-2,i,-5,-4,nt,nt,
CC1(C)CC(=O)C(C=Nc2ccc(C(=O)c3ccccc3)cc2N=CC2=C(O)CC(C)(C)CC2=O)=C(O)C1,-2,7,+,74*,-2,i,0,EBI2 antag conf=93*;EBI2 ag=-6;bGal cs=83*
Cc1cc(C)n2nc(SCC(=O)NC3CCCC(C)C3C)nc2n1 (stereo not given),1,-3,?,0,2,nt,nt,
CC[C@@H]1CCC[C@@H](O)[C@@H](C)C(=O)O[C@H](C)[C@@H](C)C/C=C(C)/C(OC)=C\C(=O)N(C)C([C@@H](C)CC)C(=O)N(C)[C@@H](C(C)C)C(=O)N(C)[C@@H](COC)C(=O)N2CCC[C@H]2C(=O)N(C)[C@@H](C(C)C)C(=O)N2CCC[C@H]2C(=O)O1 (stereo not given in full),nt,2,?,-6,nt,nt,nt,
C[C@H]1CN([C@@H](C)CO)C(=O)c2cccc(NC(=O)Nc3ccc(C(F)(F)F)cc3)c2O[C@@H]1CN(C)C(=O)Nc1ccc(F)cc1,-1,-1,i,26,18,nt,nt,
CCN(CC)c1ccc(C=C2C(=O)OC(c3ccccc3)OC2=O)cc1 (stereo not given),0,1,i,-2,3,nt,nt,
c1ccc2c(c1)OCC(c1csc3ncnc(N4CCCC4)c13)O2 (stereo not given),0,-1,i,18,14,nt,nt,
COC(=O)c1ccc2c(c1)c(-c1ccccc1)c(-c1ccccc1)n2C,0,2,i,-1,20,nt,nt,
COc1ccccc1N(CC(=O)NC1CCCC1)C(=O)CCC(=O)Nc1ccccn1,0,-1,i,-4,0,nt,nt,
CC(=O)Nc1ccc(S(=O)(=O)N2CCN(CC(O)COc3ccc4ccccc4c3)CC2)cc1 (stereo not given),-1,2,i,57*,10,i,0,EBI2 antag conf=24;EBI2 ag=1;bGal cs=4
COc1ccc(N/C=C2/CCCCC2=O)cc1,3,0,i,11,10,i,1,
SMILES,MC4R barr agon,Granule exo inh,Myeloid diff MLP,EBI2 block,MC4R antagonist,Myeloid diff CP1,GFP autofluor,others
COc1cccc(CNC(=O)C2CCCN(c3nc4ccccc4o3)C2)c1 (stereo not given),0,0,i,3,17,i,0,
CC1(C(=O)NC2CCCCC2)CCC(=O)N1Cc1cccs1 (stereo not given),0,-2,i,-12,10,i,0,
O=C(CCC(=O)c1ccc(F)cc1)Nc1cccc(S(=O)(=O)Nc2cccc(Cl)c2)c1,1,-5,i,-10,10,nt,nt,
COc1ccc(S(=O)(=O)N2C3CCC2CC(NC(=O)C2CC2)C3)cc1 (stereo not given),0,4,i,-2,-3,i,0,
CC(C)CSc1nc(N)nc2c1ncn2C1OC(CO)C(O)C1O (stereo not given),0,-7,i,-3,2,nt,nt,
Cc1cc(OC(C)C(=O)Nc2ccncc2)ccc1Cl (stereo not given),1,-2,i,8,4,nt,nt,
O=C(Cc1ccccc1)NC(=S)Nc1ccc2oc(-c3ccccc3F)nc2c1,3,0,i,39*,14,nt,nt,EBI2 antag conf=22;EBI2 ag=0;bGal cs=6
COc1cccc(-c2cc3nc(NCCN4CCCC4)n(C)c(=O)c3s2)c1,0,-6,i,-5,0,i,2,
Nc1c(C(=O)Nc2ccccc2)sc2nc(N3CCOCC3)c3c(c12)CCCC3,4,0,i,19,21,nt,nt,
O=C(CSc1ccccc1)N1CCN(S(=O)(=O)c2ccccc2)CC1,-1,8,i,28,6,nt,nt,
Cc1ccnc(NC(=O)c2ccc(S(=O)(=O)NCc3ccco3)cc2)c1,-1,-4,i,12,1,nt,nt,
COC(C(=O)Nc1ccnn1C1CCN(Cc2cnn(C(C)C)c2)CC1)c1ccccc1 (stereo not given),-3,0,i,3,-2,nt,nt,
CC(=O)c1c(N2CCOCC2)[nH]c(-c2ccccc2)nc1=S,0,1,+,1,-3,+,0,
CCOc1ccc(N2C(=O)CC(C(C)c3ccccc3)C2=O)cc1 (stereo not given),2,-4,i,1,10,nt,nt,
